DNMT1 inh = human DNMT1 methyltransferase inhibitors, primary screen, biochemical, molecular beacon, fluorescence, HinP1I cleavage, uHTS | DNA (cytosine-5)-methyltransferase 1 (Homo sapiens), P26358 | inhibition (reported as % activation of signal), % at 10 µM | 360,000 compounds, 0.83% hits | AID 588458, 2011
MT1-MMP act inh = blockers of MT1-MMP proenzyme processing, primary screen, HT1080 RFP-PRO-GFP cells, GFP/RFP fluorescence; GFP/RFP ratio fluorescence, overnight; percent of plate control window, DMSO zero; GFP/RFP ratio change, % at 20 µM; 360,000 compounds, 0.061% hits;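 active = GFP/RFP ratio change of at least 30% with cell ATP level not reduced by more than half and red fluorescence within 50% of control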
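Assay system: RFP-PRO-GFP reporter HT1080 cells; read-out basis: GFP/RFP fluorescence ratio; benchmarks: DMSO wells and RFP-L50D-GFP cells; doses: 20 µM single dose, 1% DMSO; schedule: overnight cell settling, then overnight compound exposure, 37 °C, 5% CO2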
SUMO1 PPI mod = modulators of SUMO1 protein-protein interactions, primary screen, biochemical, uHTS. AID 602429, 2012. 360,000 compounds, 0.33% hits. inhibition, % at 20 µM. Small ubiquitin-related modifier 1 (Homo sapiens), P63165. SUMO1 binding to a labelled peptide, TR-FRET, 1 h; in the data active = inhibition above about 37%
Target sequence (P63165 whole entry, looked up): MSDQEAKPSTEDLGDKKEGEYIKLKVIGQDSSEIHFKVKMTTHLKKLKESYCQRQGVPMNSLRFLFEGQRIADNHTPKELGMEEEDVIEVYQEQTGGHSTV
CSN inh = inhibitors of CSN-mediated cullin deneddylation, primary screen, biochemical, fluorescence polarization, uHTS | COP9 signalosome complex subunit 5 (Homo sapiens), Q92905 | Purified CSN, SCF-Nedd8-OG deneddylation | inhibition, % at 12.5 µM | 360,000 compounds, 0.38% hits | AID 651999, 2013;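 active = pattern-corrected inhibition above about 35%, with an unprinted fluorescence ratio check between 0.5 and 1.5, limit read from the data, passing the limit was not always enough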
Target sequence (Q92905 whole entry, looked up, one chain of several): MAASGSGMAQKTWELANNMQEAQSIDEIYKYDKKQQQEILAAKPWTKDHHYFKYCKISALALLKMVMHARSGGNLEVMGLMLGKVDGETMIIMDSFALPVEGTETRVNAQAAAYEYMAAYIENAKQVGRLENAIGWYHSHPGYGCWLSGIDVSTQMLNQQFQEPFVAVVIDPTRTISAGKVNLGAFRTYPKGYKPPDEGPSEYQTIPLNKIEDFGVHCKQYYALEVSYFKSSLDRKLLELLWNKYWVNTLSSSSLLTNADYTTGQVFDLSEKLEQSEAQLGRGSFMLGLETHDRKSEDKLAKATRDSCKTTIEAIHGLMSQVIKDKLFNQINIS
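Assay system: HEK293T-derived human Csn5 enzyme; quantity: 0.24 nM enzyme; medium: Tris/NaCl/DTT buffer, pH 7.5; also added: substrate SCFSkp2-Nedd8OG, 10 nM; doses: 12.5 µM compound; schedule: 90 min reaction at room temperature; signal: FP; read-out: % inhibition of substrate cleavage by Csn5; benchmarks: substrate-only high control, full reaction low control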
SKN-1 block = suppressors of acrylamide-induced Pgst-4::GFP reporter in worms, primary screen, SKN-1 inhibitor project, whole organism, uHTS, GFP/RFP fluorescence ratio, strain VP596; C. elegans VP596 Pgst-4::GFP/RFP ratio, 24 h; inhibition, % at 21.8 µM; 360,000 compounds, 0.49% hits; AID 624304, 2012;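 active = interference check ratio from 0.5 to 1.5 plus GFP to RFP signal ratio inhibition reaching or exceeding a fixed threshold, cut at about 30% in these data, passing the limit was not always enough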
Rpn11 inh = Rpn11 (PSMD14) deubiquitinase inhibitors, primary screen, biochemical, fluorescence polarization, uHTS. 360,000 compounds, 0.59% hits. human 26S proteasome, Ub4-pepOG fluorescence polarization; 20S core pre-blocked with epoxomicin. inhibition, % at 20 µM;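 active = inhibition at 20 µM, scaled to each plate's controls, above about 33%, limit read from the data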
CSN deneddyl val = Csn5 deneddylation inhibitors, confirmation, biochemical, fluorescence polarization, single concentration, SCF-Nedd8OG substrate. shares compounds with CSN inh. inhibition, % at 16.6 µM. AID 720654, 2013. 540 compounds, 62% hits. Csn5 deneddylation of SCF-Nedd8OG, 90 min
MMP-2 counter = MMP-2 protease inhibition counter-screen, confirmation, counter-screen for CSN deneddylation inhibitor project, biochemical, fluorescence, single concentration; shares compounds with CSN inh; recombinant MMP-2, FRET substrate fluorescence, 60 min; inhibition, % at 16.6 µM; 540 compounds, 33% hits;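 active = corrected plate-normalized z-score of 5 or more, or -5 or less, or inhibition of 15% or more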
Thrombin counter = counter-screen for CSN deneddylation inhibitors: bovine thrombin inhibition; shares compounds with CSN inh; bovine thrombin cleavage of Ub4-pepOG, fluorescence polarization; inhibition, % at 16.6 µM; 540 compounds, 49% hits; AID 720656;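 active = inhibition at or above a set limit, with a fluorescence interference ratio between 0.5 and a set maximum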
Of the large screens only hits and unclear results are named; the others gave an inactive call (follow-up assays come after a bar, where shown); ! = a repeat was not active. Only some compounds are listed: those with a hit (about 2.3% of all), similar ones and a draw of the others. Cut-off read from the data, not from the text of the source, unless noted: active = inhibition above about 50%; inactive = the rest.

O=C(CSc1ccc(-c2nc3ccccc3[nH]2)cn1)Nc1ccc(S(=O)(=O)N2CCCC2)cc1	none
CC(C)(C)c1ccc(Cn2c(=N)n(CC(O)c3ccco3)c3ccccc32)cc1 (stereo not drawn)	CSN inh 68 (not shown: Rpn11 inh) | CSN deneddyl val 92 | MMP-2 counter inactive | Thrombin counter inactive
NC(c1ccccc1)c1csc(Nc2ccc(C(=O)c3ccccc3)cc2)n1 (stereo not drawn)	none
O=C1NC[C@H](CCCCN2C[C@H](Cc3ccccc3)N(Cc3ccccc3)C(=O)C2=O)N(CCc2ccccc2)C1=O	none (no result: DNMT1 inh, Rpn11 inh)
CCN1/C(=C/c2ccc3cc(C)ccc3[n+]2C)Sc2ccc3sccc3c21	CSN inh 137, Rpn11 inh 108 | CSN deneddyl val inactive | MMP-2 counter inactive | Thrombin counter 67
Cc1ccc(S(=O)(=O)N2C[C@@H](C)[C@]3(C2)[C@H](O)[C@H](OC(=O)Nc2cccs2)C[C@H]2C(=O)N(c4ccccc4)C(=O)[C@H]23)cc1	none
COC(=O)C[C@H]1C[C@H]2c3cc(NC(=O)Nc4ccc(C(F)(F)F)cc4)ccc3O[C@H]2[C@@H](CO)O1	none
CCOC(=O)C1=C(C)N=c2sc(=Cc3cc(Cl)c(OCC(=O)O)c(Cl)c3)c(=O)n2C1c1cccc(OC)c1 (stereo not drawn)	CSN inh 64 (not shown: Rpn11 inh) | CSN deneddyl val inactive | MMP-2 counter inactive | Thrombin counter 49
O=C(O)c1cc(-c2ccco2)nc2ccc(Br)cc12	DNMT1 inh 106!, SUMO1 PPI mod 57!, CSN inh 42!, Rpn11 inh 63! | CSN deneddyl val 81 | MMP-2 counter inactive | Thrombin counter inactive
CCc1nc2ccc(C(=O)NCc3ccccc3OC)cn2c1N(CC)Cc1cccc(Br)c1	none
COc1ccc(-c2c(C)oc3c(CN4CCCCC4C)c(O)ccc3c2=O)cc1 (stereo not drawn)	none
COC(=O)c1cc(C)nc2c1C(=O)C(=O)C=C2N1CCOCC1	DNMT1 inh 97, SUMO1 PPI mod 79, CSN inh 45 | CSN deneddyl val inactive | MMP-2 counter inactive | Thrombin counter inactive
Cc1ccc(C2=NOC(=O)/C2=C\C=C\c2ccccc2)cc1	SUMO1 PPI mod 41, CSN inh 35 | CSN deneddyl val 103 | MMP-2 counter inactive | Thrombin counter inactive
Cc1ccc(Cn2c(C(C)Nc3nc(-c4ccc(Cl)cc4)cs3)nc3cc(C(=O)NCCCO)ccc32)cc1 (stereo not drawn)	none
CN(C)c1ccc(/C=C/c2ccc3ccccc3n2)cc1	CSN inh 50, SKN-1 block 58 (not shown: Rpn11 inh) | CSN deneddyl val 88 | MMP-2 counter inactive | Thrombin counter 17
CN(C)S(=O)(=O)c1ccc2c(c1)/C(=C/c1cc3c([nH]1)CCCC3)C(=O)N2	CSN inh 54 (not shown: Rpn11 inh) | CSN deneddyl val 75 | MMP-2 counter inactive | Thrombin counter inactive
CCOC(=O)CCSc1nc(C)c2cc(OC)ccc2n1	none
CC(C)C(N)c1csc(NC(=O)Nc2cccc(Cl)c2)n1 (stereo not drawn)	none
O=C1NC(=S)S/C1=C\c1cc(Cl)cc(Cl)c1O	CSN inh 45 (not shown: Rpn11 inh) | CSN deneddyl val 54 | MMP-2 counter inactive | Thrombin counter 56
Cc1cc(C)cc(OCc2ccc(C(=O)O)o2)c1	none
Cc1ccc(S(=O)(=O)N2CC3(O)CN(C(=O)OC(C)C)N(C(=O)OC(C)C)CC3(OC(=O)NCc3ccccc3)C2)cc1 (stereo not drawn)	none
COc1cc(/C=C2\Oc3cc(O)ccc3C2=O)ccc1O	CSN inh 40 (not shown: Rpn11 inh) | CSN deneddyl val 98 | MMP-2 counter inactive | Thrombin counter 29
O=C1Nc2ccccc2C1=O	none
CCN1/C(=C/c2ccc3cc(C)ccc3[n+]2CC)Sc2cc(C)ccc21	CSN inh 56 (not shown: Rpn11 inh) | CSN deneddyl val 60 | MMP-2 counter inactive | Thrombin counter inactive
O=C(NCCN1CCC(n2c(=O)[nH]c3ccccc32)CC1)c1ccc(Cl)c(Cl)c1	none (no result: DNMT1 inh, Rpn11 inh)
CCCCCCCCCCCCCCCC[n+]1cccc2ccccc21	SUMO1 PPI mod 83, CSN inh 36, SKN-1 block 53, Rpn11 inh 78 | CSN deneddyl val 65 | MMP-2 counter 17 | Thrombin counter inactive
O=c1oc(/C=C/c2ccc([N+](=O)[O-])s2)nc2ccccc12	CSN inh 50, Rpn11 inh 81 | CSN deneddyl val 189 | MMP-2 counter inactive | Thrombin counter 25
Cc1cc(/C=C2\NC(=S)N(C)C2=O)ccc1N1CCCC1	none (not shown: Rpn11 inh)
CCCCNC(=O)C(NC(=O)c1cccs1)C(=O)c1ccccc1 (stereo not drawn)	none (no result: DNMT1 inh, Rpn11 inh)
COC(=O)c1ccc2c(c1)C(C)(C)C(/C=C/c1ccc(O)cc1)=[N+]2C	CSN inh 48 (not shown: Rpn11 inh) | CSN deneddyl val 62 | MMP-2 counter inactive | Thrombin counter 35
Nc1ccc2c(O)cc(S(=O)(=O)O)cc2c1	DNMT1 inh 93, CSN inh 36 | CSN deneddyl val 94 | MMP-2 counter 16 | Thrombin counter inactive
CSc1ncnc2c1ncn2CCCN1CCN(Cc2cccc3ccccc23)CC1	none
Cc1cc(/C=C2\SC(=S)NC2=O)c(C)n1-c1ccc(O)cc1	CSN inh 60 (not shown: Rpn11 inh) | CSN deneddyl val 50 | MMP-2 counter 28 | Thrombin counter 50
CC1(C(=O)Nc2cccc(C#N)c2)CCN1C(=O)Cc1ccc(-c2ccccc2)cc1 (stereo not drawn)	none
CSc1nnc(-c2ccccc2)c(-c2ccccc2)n1	none
O=C(O)CCCCCN1C(=O)/C(=C\c2ccc(-c3ccc(Cl)cc3)o2)SC1=S	SUMO1 PPI mod 70, CSN inh 61 (not shown: Rpn11 inh) | CSN deneddyl val 74 | MMP-2 counter 16 | Thrombin counter 25
Cc1[nH][nH]c(=O)c1C(c1ccc(-c2cccc(C(=O)O)c2)o1)c1c(C)[nH][nH]c1=O	none

Screening data: PubChem, Sanford-Burnham Center for Chemical Genomics
